According to ChEMBL document CHEMBL1129245, “N-heteroaryl-2-phenyl-3-(benzyloxy)piperidines: a novel class of potent orally active human NK1 antagonists” (J Med Chem, 1996):
pIC50: −log10 of the molar value. Values belong to the molecule of their own block, whether it stands above or below them.

Key:
Substance-P receptor = Substance-P receptor (Homo sapiens, UniProt P25103); assay: Displacement of [125 I]-Tyr8 SP from the cloned human Tachykinin receptor 1 expressed in CHO cells; assay type: cell-based
Oryctolagus cuniculus = species on record: Oryctolagus cuniculus; assay: Displacement of [3H]diltiazem from rabbit skeletal muscle calcium channel; assay type: tissue-based; details: Muscle tissue
Rattus norvegicus [1] = assay: Inhibition of […] of the rat after intravenous administration; assay type: functional; details: read-out: ID50 (the source's name)
Method in brief: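 Rats given test compound intravenously. Plasma extravasation in the dura mater measured, n = 8-10. ID50 reported in mg/kg iv.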

Cavia porcellus = assay: Inhibition of SP- induced dermal guinea pig after peroral administration; assay type: functional; details: read-out: ID50 (the source's name)
Method in brief: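 Guinea pigs dosed orally with antagonist, then challenged 1 h later with intradermal substance P. Vascular leakage measured as extravasation of Evans blue dye. ID50 (mg/kg po) taken from dose-response data, 5-12 animals per data point.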

Rattus norvegicus [2] = species on record: Rattus norvegicus; assay: Degradation of compound in incubations at 25 uM with normal rat liver microsomes after 1 hour relative to initial concentration of 1 uM; assay type: functional
Method in brief: (§1)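 Each compound incubated at 25 µM with normal rat liver microsomes, P-450 at 1.45 nM/mg microsomal protein. Remaining substrate sampled at 15 min, 1 h, 4 h and 24 h and expressed relative to an initial concentration of 1.0. Single determination (n = 1).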

Rattus norvegicus [3] = species on record: Rattus norvegicus; assay: Degradation of compound in incubations at 25 uM with normal rat liver microsomes after 24 hour relative to initial concentration of 1 uM; assay type: functional; method in brief: as §1
Rattus norvegicus [4] = species on record: Rattus norvegicus; assay: Degradation of compound in incubations at 25 uM with normal rat liver microsomes after 4 hour relative to initial concentration of 1 uM; assay type: functional; method in brief: as §1
Rattus norvegicus [5] = assay: Plasma concentration of 3 mg/kg iv after 0.25 hr in rats; assay type: ADME, organism-based; design: dose 3 mg/kg, route intravenous; details: in vivo
Method in brief: (§2)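 Rats given compound intravenously and orally in solution. Three rats per time point sampled for plasma drug levels. Pharmacokinetic parameters calculated from the plasma concentration–time data using standard equations. Data reported as mean ± SEM.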

[6] = Plasma volume of distribution of the 3 mg/kg in rat; assay type: ADME, organism-based; design: dose 3 mg/kg; method in brief: as §2
Rattus norvegicus [7] = assay: Plasma concentration after 3 mg/kg peroral dosing in rat at 0.25 hr; assay type: ADME, organism-based; design: dose 3 mg/kg, route oral; details: in vivo, po
Rattus norvegicus [8] = assay: Plasma concentration of 3 mg/kg iv after 0.5 hr in rats; assay type: ADME, organism-based; design: dose 3 mg/kg, route intravenous; details: in vivo; method in brief: as §2
Rattus norvegicus [9] = assay: Plasma concentration after 3 mg/kg peroral dosing in rat at 6 hr; assay type: ADME, organism-based; design: dose 3 mg/kg, route oral; details: in vivo, po
Rattus norvegicus [10] = assay: Plasma concentration of 3 mg/kg iv after 2 hr in rats; assay type: ADME, organism-based; design: dose 3 mg/kg, route intravenous; details: in vivo; method in brief: as §2
[11] = Bioavailability in rat; assay type: ADME, organism-based; details: in vivo
[12] = Plasma clearance after intravenous administration iv dosing of 3 mg/kg in rat; assay type: ADME, organism-based; design: dose 3 mg/kg, route intravenous
Rattus norvegicus [13] = assay: Plasma concentration after 3 mg/kg peroral dosing in rat at 8 hr; assay type: ADME, organism-based; design: dose 3 mg/kg, route oral; details: in vivo, po
Rattus norvegicus [14] = assay: Plasma concentration of 3 mg/kg iv after 1 hr in rats; assay type: ADME, organism-based; design: dose 3 mg/kg, route intravenous; details: in vivo; method in brief: as §2
Rattus norvegicus [15] = assay: Plasma concentration after 3 mg/kg peroral dosing in rat at 0.083 h; assay type: ADME, organism-based; design: dose 3 mg/kg, route oral; details: in vivo, po
Rattus norvegicus [16] = assay: Plasma concentration after 3 mg/kg peroral dosing in rat at 1 hr; assay type: ADME, organism-based; design: dose 3 mg/kg, route oral; details: in vivo, po
Rattus norvegicus [17] = assay: Plasma concentration after 3 mg/kg peroral dosing in rat at 2 hr; assay type: ADME, organism-based; design: dose 3 mg/kg, route oral; details: in vivo, po
Rattus norvegicus [18] = assay: Plasma concentration after 3 mg/kg peroral dosing in rat at 4 hr; assay type: ADME, organism-based; design: dose 3 mg/kg, route oral; details: in vivo, po
Rattus norvegicus [19] = assay: Plasma concentration of 3 mg/kg iv after 4 hr in rats; assay type: ADME, organism-based; design: dose 3 mg/kg, route intravenous; details: in vivo; method in brief: as §2
Rattus norvegicus [20] = assay: Plasma concentration of 3 mg/kg iv after 6 hr in rats; assay type: ADME, organism-based; design: dose 3 mg/kg, route intravenous; details: in vivo; method in brief: as §2
Rattus norvegicus [21] = assay: Plasma concentration after 3 mg/kg peroral dosing in rat at 0.5 hr; assay type: ADME, organism-based; design: dose 3 mg/kg, route oral; details: in vivo, po

Substance-P receptor, sequence (P25103 whole entry): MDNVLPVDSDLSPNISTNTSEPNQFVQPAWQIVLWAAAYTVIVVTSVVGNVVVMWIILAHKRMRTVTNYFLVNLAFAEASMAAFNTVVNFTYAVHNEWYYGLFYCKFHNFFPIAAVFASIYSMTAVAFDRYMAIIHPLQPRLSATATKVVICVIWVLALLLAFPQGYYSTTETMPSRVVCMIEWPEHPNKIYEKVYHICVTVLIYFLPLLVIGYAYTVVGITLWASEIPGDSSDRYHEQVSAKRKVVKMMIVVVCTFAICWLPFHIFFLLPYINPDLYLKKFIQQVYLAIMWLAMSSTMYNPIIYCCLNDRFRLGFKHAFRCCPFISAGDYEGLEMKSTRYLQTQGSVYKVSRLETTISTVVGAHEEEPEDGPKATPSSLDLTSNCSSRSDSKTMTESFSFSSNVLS

pIC50 (Substance-P receptor): 9.01
Binding affinity (Oryctolagus cuniculus): 10 µM
SMILES: FC(F)(F)c1cc(CO[C@H]2CCCN(Cc3nnco3)[C@H]2c2ccccc2)cc(C(F)(F)F)c1

pIC50 (Substance-P receptor): 9.05
SMILES: FC(F)(F)c1cc(CO[C@H]2CCCN(Cc3cnc[nH]3)[C@H]2c2ccccc2)cc(C(F)(F)F)c1

Binding affinity (Oryctolagus cuniculus): 4 µM
SMILES: COc1ccccc1CN[C@H]1CCCN[C@H]1c1ccccc1 [CP-99994]
ED50 (Rattus norvegicus [1]): 0.052 mg/kg
ED50 (Cavia porcellus): 1.6 mg/kg

Binding affinity (Oryctolagus cuniculus): 2.3 µM
SMILES: FC(F)(F)c1cc(CO[C@H]2CCCN(Cc3c[nH]cn3)[C@H]2c2ccccc2)cc(C(F)(F)F)c1
Concentration (Rattus norvegicus [2]): 0.72 µM
Concentration (Rattus norvegicus [3]): 0.18 µM
Concentration (Rattus norvegicus [4]): 0.55 µM

pIC50 (Substance-P receptor): 7.37
SMILES: FC(F)(F)c1cc(CO[C@H]2CCCN(Cc3nnn[nH]3)[C@H]2c2ccccc2)cc(C(F)(F)F)c1

Binding affinity (Oryctolagus cuniculus): > 5 µM
SMILES: FC(F)(F)c1cc(CO[C@H]2CCCN(Cc3nn[nH]n3)[C@H]2c2ccccc2)cc(C(F)(F)F)c1

Concentration (Rattus norvegicus [5]): 826 ng/mL
Vd [6]: 2.6 L/kg
Concentration (Rattus norvegicus [7]): 116 ng/mL
Concentration (Rattus norvegicus [8]): 581 ng/mL
Concentration (Rattus norvegicus [9]): < 10 ng/mL
pIC50 (Substance-P receptor): 9.66
Concentration (Rattus norvegicus [10]): 71.3 ng/mL
bioavailability [11]: 18%
clearance [12]: 44 mL/min/kg
Concentration (Rattus norvegicus [13]): < 10 ng/mL
Concentration (Rattus norvegicus [14]): 304 ng/mL
Concentration (Rattus norvegicus [15]): 40.1 ng/mL
Concentration (Rattus norvegicus [16]): 33.7 ng/mL
Concentration (Rattus norvegicus [17]): 36.9 ng/mL
Concentration (Rattus norvegicus [18]): 11.2 ng/mL
Concentration (Rattus norvegicus [19]): 13.2 ng/mL
Concentration (Rattus norvegicus [20]): < 10 ng/mL
Concentration (Rattus norvegicus [21]): 35.1 ng/mL
SMILES: FC(F)(F)c1cc(CO[C@H]2CCCN(Cc3nnc[nH]3)[C@H]2c2ccccc2)cc(C(F)(F)F)c1
